Assay [1] has as its target T1, Estrogen receptor (Homo sapiens) (UniProt P03372).
T1 sequence (whole entry): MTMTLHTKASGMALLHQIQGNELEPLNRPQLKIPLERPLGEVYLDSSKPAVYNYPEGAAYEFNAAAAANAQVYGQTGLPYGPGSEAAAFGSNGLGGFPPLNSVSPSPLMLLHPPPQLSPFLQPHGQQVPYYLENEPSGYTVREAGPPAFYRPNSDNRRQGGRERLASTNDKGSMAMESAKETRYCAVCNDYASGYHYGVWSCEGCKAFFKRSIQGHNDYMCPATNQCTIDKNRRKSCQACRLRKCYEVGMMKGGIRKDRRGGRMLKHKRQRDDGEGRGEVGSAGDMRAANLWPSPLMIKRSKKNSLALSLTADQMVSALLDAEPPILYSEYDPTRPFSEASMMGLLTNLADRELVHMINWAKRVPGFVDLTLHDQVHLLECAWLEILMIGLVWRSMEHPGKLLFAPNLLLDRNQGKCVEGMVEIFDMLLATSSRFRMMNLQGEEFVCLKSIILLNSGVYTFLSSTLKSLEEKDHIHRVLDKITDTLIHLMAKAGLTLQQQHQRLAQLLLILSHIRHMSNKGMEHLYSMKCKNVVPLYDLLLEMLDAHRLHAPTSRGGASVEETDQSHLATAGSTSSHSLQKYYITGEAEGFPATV
The experiment in a line: Relative binding affinity of Z isomers to human ERalpha-HBD at 25 degree C compared to [3H]estradiol. The gist of the method:
(§1)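 ERα-HBD (33 kDa) expressed in BL21 cells, induced with 0.6 mM IPTG for 3 h at room temperature. Lysed by sonication in Tris/NaCl/EDTA/DTT/1 M urea buffer, pH 7.4, clarified at 30000g, and diluted to 50 nM ER. […] Bound and free separated with dextran-coated charcoal. RBA = 100×[E]/[C], from 50% inhibition on a best-fit curve.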

In assay [2] the target is T1, Estrogen receptor (Homo sapiens). The experiment in a line: Relative binding affinity of E isomers to human ERalpha-HBD at 4C compared to [3H]-estradiol.
Assay [3] has the same target. The experiment in a line: Relative binding affinity of E isomers to human ERalpha-HBD at 25 degree C compared to [3H]estradiol.
For assay [4] the target is unchanged. Kind of assay: Relative binding affinity of Z isomers to human ERalpha-HBD at 4C compared to [3H]estradiol. The gist of the method: as §1
The target in assay [5] is T2, Estrogen receptor (Rattus norvegicus) (UniProt P06211+Q62986). Kind of assay: Effective dose of Z-isomer in rat uterotrophic growth assay compared to 10 nmol estradiol. It is filed as functional.
Assay [6] has as its target T2, Estrogen receptor (Rattus norvegicus). The experiment in a line: Effective dose of E-isomer in rat uterotrophic growth assay compared to 10 nmol estradiol. In kind it is functional.

For `C[C@]12CC[C@@H]3c4ccc(O)cc4CC[C@H]3[C@@H]1CC[C@@]2(O)/C=C\c1ccccc1`, the RBA in assay [1] stood at 66%; in assay [2] it was 16%; in assay [3], 9%; in assay [4] it was 57%.
Consider `C[C@]12CC[C@@H]3c4ccc(O)cc4CC[C@H]3[C@@H]1CC[C@@]2(O)/C=C\c1ccc(C(F)(F)F)cc1`, for which the figures for the ED50 in assay [5] and in assay [6] were 1.1 nmol and 10.6 nmol, respectively. Also, the RBA came out at 9% in assay [1], 5% in assay [2], 8% in assay [3] and 5% in assay [4].
Regarding `COc1ccc(/C=C\[C@]2(O)CC[C@H]3[C@@H]4CCc5cc(O)ccc5[C@H]4CC[C@@]32C)cc1`, the RBA in assay [1] was found to be 39%; in assay [2], 36%; in assay [3] it was 32%; in assay [4] it was 20%.
As to `Cc1ccc(/C=C\[C@]2(O)CC[C@H]3[C@@H]4CCc5cc(O)ccc5[C@H]4CC[C@@]32C)cc1`, the results for the ED50 in assay [5] and in assay [6] were 4.2 nmol and 5.5 nmol, respectively. Moreover, the RBA amounted to 9% in assay [1], 10% in assay [2], 18% in assay [3] and 10% in assay [4].
As for `C[C@]12CC[C@@H]3c4ccc(O)cc4CC[C@H]3[C@@H]1CC[C@@]2(O)/C=C\c1ccc(O)cc1`, the RBA turned out to be 25% in assay [1], 21% in assay [2], 25% in assay [3] and 12% in assay [4].
In the case of `C[C@]12CC[C@@H]3c4ccc(O)cc4CC[C@H]3[C@@H]1CC[C@@]2(O)/C=C\c1ccc(N)cc1`, the RBA was determined as 26% in assay [1] and 22% in assay [4].
With `C[C@]12CC[C@@H]3c4ccc(O)cc4CC[C@H]3[C@@H]1CC[C@@]2(O)/C=C\c1ccc(F)cc1`, the ED50 in assay [5] turned out to be 2.3 nmol; in assay [6], 72 nmol. The RBA in assay [1] stood at 44%; in assay [2], 24%; in assay [3], 22%; in assay [4], 43%.
Take `CC(=O)c1ccc(/C=C\[C@]2(O)CC[C@H]3[C@@H]4CCc5cc(O)ccc5[C@H]4CC[C@@]32C)cc1`: the RBA in assay [1] was 29%; in assay [2] it was 53%; in assay [3], 60%; in assay [4] it was 22%.
The corresponding values for `C[C@]12CC[C@@H]3c4ccc(O)cc4CC[C@H]3[C@@H]1CC[C@@]2(O)/C=C\c1ccc(C#N)cc1` are 12%, 9%, 27% and 20%.

(Values after ChEMBL document CHEMBL1140290, “Synthesis and evaluation of (17alpha,20Z)-21-(4-substituted-phenyl)-19-norpregna-1,3,5(10),20-tetraene-3,17beta-diols as ligands for the estrogen receptor-alpha hormone binding domain: comparison with 20E-isomers” (J Med Chem, 2005).)
